Experimental findings from ChEMBL document CHEMBL1122179, “1-(alkylamino)isochromans: hypotensives with peripheral and central activities” (J Med Chem, 1982) are described below.

Assay [1] deals with T1, Adrenergic receptor alpha-1 (Rattus norvegicus, UniProt P15823+P23944+P43140).
T1 sequence (P15823 whole entry): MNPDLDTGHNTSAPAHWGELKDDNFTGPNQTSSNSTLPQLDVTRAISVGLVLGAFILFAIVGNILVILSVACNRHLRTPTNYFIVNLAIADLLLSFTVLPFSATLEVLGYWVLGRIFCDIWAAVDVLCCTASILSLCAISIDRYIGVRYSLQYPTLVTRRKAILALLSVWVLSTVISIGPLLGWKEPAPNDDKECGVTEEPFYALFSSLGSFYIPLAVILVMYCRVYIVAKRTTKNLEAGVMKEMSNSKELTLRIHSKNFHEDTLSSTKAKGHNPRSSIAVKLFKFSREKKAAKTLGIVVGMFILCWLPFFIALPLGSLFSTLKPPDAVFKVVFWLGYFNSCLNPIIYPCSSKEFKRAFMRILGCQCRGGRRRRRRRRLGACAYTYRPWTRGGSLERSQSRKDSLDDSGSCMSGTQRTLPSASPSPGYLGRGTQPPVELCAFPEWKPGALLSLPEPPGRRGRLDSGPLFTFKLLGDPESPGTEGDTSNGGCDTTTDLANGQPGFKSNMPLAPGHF
T1 sequence (P23944 whole entry): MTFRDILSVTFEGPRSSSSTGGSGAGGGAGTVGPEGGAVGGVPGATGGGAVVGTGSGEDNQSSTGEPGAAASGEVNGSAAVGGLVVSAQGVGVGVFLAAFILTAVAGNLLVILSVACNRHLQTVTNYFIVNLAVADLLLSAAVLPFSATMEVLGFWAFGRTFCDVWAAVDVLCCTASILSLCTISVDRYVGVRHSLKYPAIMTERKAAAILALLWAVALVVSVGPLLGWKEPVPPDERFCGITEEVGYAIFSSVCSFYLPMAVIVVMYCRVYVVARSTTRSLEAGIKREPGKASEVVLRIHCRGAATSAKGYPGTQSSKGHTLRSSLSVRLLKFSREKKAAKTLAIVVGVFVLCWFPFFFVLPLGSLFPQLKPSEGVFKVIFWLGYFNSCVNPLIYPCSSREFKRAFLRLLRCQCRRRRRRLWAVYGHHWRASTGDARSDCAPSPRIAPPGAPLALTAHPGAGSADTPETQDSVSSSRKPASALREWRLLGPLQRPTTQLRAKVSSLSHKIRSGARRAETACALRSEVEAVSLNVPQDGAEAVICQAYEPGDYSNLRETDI
T1 sequence (P43140 whole entry): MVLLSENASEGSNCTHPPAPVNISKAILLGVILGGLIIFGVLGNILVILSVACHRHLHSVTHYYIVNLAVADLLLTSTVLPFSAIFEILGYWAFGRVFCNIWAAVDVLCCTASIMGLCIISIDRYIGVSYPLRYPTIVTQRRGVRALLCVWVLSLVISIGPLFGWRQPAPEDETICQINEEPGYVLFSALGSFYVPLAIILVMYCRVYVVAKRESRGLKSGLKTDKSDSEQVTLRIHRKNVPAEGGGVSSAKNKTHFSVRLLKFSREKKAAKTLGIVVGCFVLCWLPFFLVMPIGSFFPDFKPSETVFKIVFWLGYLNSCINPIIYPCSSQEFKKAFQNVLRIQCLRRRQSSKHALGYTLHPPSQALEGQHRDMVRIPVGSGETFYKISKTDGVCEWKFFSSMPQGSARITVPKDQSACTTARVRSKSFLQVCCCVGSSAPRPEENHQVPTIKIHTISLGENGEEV
The experiment in a line: Compound was tested for the inhibition of [3H]prazosin binding alpha-1-adrenergic receptor of crude rat brain membrane.

Assay [2] relates to Rattus norvegicus. The experiment in a line: Heart rate of compound was measured in anesthetized rats at 0 min. In kind it is functional. In short, it runs like this: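 Female Sprague-Dawley rats (200–300 g), anesthetized iv with α-chloralose (40 mg/kg), urethane (40 mg/kg) and pentobarbital (15 mg/kg). Carotid artery catheter for blood pressure and heart rate, jugular vein for drugs. Test agent given at 1.0 mg/kg iv in 0.1 M citric acid (1 mg/mL). Pressor responses to iv norepinephrine 0.1 μg/kg, phenylephrine 2.5 μg/kg and angiotensin I 0.1 μg/kg were taken before and 15, 30, 45 and 60 min after dosing. Mean ± SEM.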

Assay [3] has as its system Rattus norvegicus. The experiment in a line: Pressor effects of intravenous phenylephrine (2.5 ug/kg) was measured in anesthetized rats at 60 min. In kind it is functional. In short, it runs like this: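 Female Sprague–Dawley rats (200–300 g) anesthetized iv with α-chloralose 40 mg/kg, urethane 40 mg/kg and pentobarbital 15 mg/kg. Carotid artery catheterized for blood pressure, jugular vein for drugs. Pressor response to iv phenylephrine 2.5 µg/kg measured before and 15, 30, 45, 60 min after 1.0 mg/kg iv test drug dissolved in 0.1 M citric acid (1 mg/mL). Mean ± SEM.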

Turning to `COc1cc2c(cc1OC)C(CCN1CCN(c3ccc(F)cc3)CC1)OCC2` (stereo not drawn), in assay [1], the inhibition constant (Ki) came to 4 nM. For the same compound, in the assay on Rattus norvegicus [2], the HR was 417 beats min-1. In addition, the Pressor response in the assay on Rattus norvegicus [3] came to 16 mmHg.

Broadly, the Ki is the equilibrium dissociation constant of an inhibitor or competing ligand from its target. High values mean a looser hold on the target, low ones a stronger hold on the target.
